For 24 compounds, GI50 and RatioGI50 results are on record in ChEMBL document CHEMBL3400028, “Evaluation of Aconitum diterpenoid alkaloids as antiproliferative agents” (2015).

Common to all, as to format: functional
One test concerns KB. The experiment in a line: Antiproliferative activity against human KB cells by sulforhodamine B assay. In a few lines:
(§1)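 Cells in RPMI 1640 (25 mM HEPES, 2 mM L-glutamine, 10% heat-inactivated FBS, antibiotics) at 37 °C, 5% CO2. Seeded at 3–5 × 10³/well with graded concentrations, paclitaxel as assay control, for 72 h. TCA-fixed, stained with 0.04% SRB, dye dissolved in 10 mM Tris, A515 read. GI50 is the concentration halving absorbance versus untreated cells; three or more experiments.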
(The SRB assay estimates cell density from bound dye.)

Test [1] in a line: Antiproliferative activity against multidrug-resistant P-gp expressing human KBVIN cells by sulforhodamine B assay. In a few lines:
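Vincristine-resistant KB subline kept in 100 nM vincristine, then grown 7–10 days without it before testing. RPMI 1640 with 10% FBS, 37 °C, 5% CO2. 3–5 × 10³ cells/well exposed 72 h to a concentration series, paclitaxel as assay control. SRB staining after TCA fixation, A515 read. GI50 is the 50% absorbance reduction versus untreated cells; three or more experiments.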

The subject of a further test is A549. The experiment in a line: Antiproliferative activity against human A549 cells by sulforhodamine B assay. In a few lines: as §1
The nature of test [2]: Selectivity ratio of GI50 for human KB cells to GI50 for multidrug-resistant P-gp expressing human KBVIN cells. In a few lines:
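Ratio of GI50 in parental KB to GI50 in P-gp-overexpressing KB-VIN. […] KB-VIN cells were grown 7–10 days without vincristine before the assay.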

The subject of another test is DU-145. The test can be described thus: Antiproliferative activity against human DU145 cells by sulforhodamine B assay. In a few lines:
as §1

Broadly, the GI50 is the concentration giving 50% growth inhibition. Lower therefore signals greater sensitivity of the cells. Take `C=C1[C@H]2C[C@H]3C4N5C[C@]6(C)CCC[C@]47[C@H]([C@H]2OC(=O)c2ccccc2)C3(C[C@]5(OC(=O)c2ccccc2)[C@H]67)[C@@H]1O`: the GI50 (with KB; in test [1]; in the test with A549; with DU-145) was 10 µM in each case. In test [2], the RatioGI50 is 10.

Take `C=C1[C@H]2C[C@H]3C4N5C[C@]6(C)CCC[C@]47[C@H]([C@H]2OC(=O)c2ccc(OC)cc2)C3(C[C@]5(O)[C@H]67)[C@@H]1O`: the GI50 (with KB; in test [1]; with A549; in the test with DU-145) was 10 µM each time. Also, the RatioGI50 in test [2] was found to be 10.

Take `C=C1[C@H]2C[C@H]3C4N5C[C@]6(C)CCC[C@]47[C@H]([C@H]2O)C3(C[C@]5(OC(=O)/C=C/c2ccccc2)[C@H]67)[C@@H]1O`: the GI50 (in the test with KB; in test [1]; in the test with A549; in the test with DU-145) was greater than 20 µM in each case. In test [2], the RatioGI50 is given as greater than 20.

For `C=C1[C@H]2C[C@H]3C4N5C[C@]6(C)CCC[C@]47[C@H]([C@H]2O)C3(C[C@]5(OC(=O)c2ccccc2)[C@H]67)[C@@H]1O`, the GI50 (with KB; in test [1]; in the test on A549; in the test on DU-145) was greater than 20 µM throughout. In addition, the RatioGI50 in test [2] is on record as greater than 20.

Consider `C=C1[C@H]2C[C@H]3C4N5C[C@]6(C)CCC[C@]47[C@H]([C@H]2O)C3(C[C@]5(OC(=O)c2ccc(OC)cc2)[C@H]67)[C@@H]1O`, for which the GI50 (in the test with KB; in test [1]; in the test on A549; in the test with DU-145) was greater than 20 µM throughout. For the same compound, the RatioGI50 in test [2] is given as greater than 20.

In the case of `C=C1[C@H]2C[C@@H]3C4N5C[C@]6(C)CCC[C@@]47[C@@H]6[C@@]5(O)C[C@]3([C@@H]1OC(C)=O)[C@H]7[C@H]2O`, the GI50 (in the test with KB; in test [1]; in the test on A549; in the test on DU-145) was greater than 20 µM throughout.

For `C=C1[C@H]2C[C@@H]3C4N5C[C@]6(C)CCC[C@@]47[C@@H]6[C@@]5(O)C[C@]3([C@@H]1OC(C)=O)[C@H]7[C@H]2OC(C)=O`, the GI50 (in the test on KB; in test [1]; in the test on A549; in the test on DU-145) was greater than 20 µM each time.

Turning to `C=C1[C@H]2C[C@@H]3C4N(C(C)=O)C[C@]5(C)CCC[C@@]46[C@@H]5C(=O)C[C@]3([C@@H]1OC(C)=O)[C@H]6[C@H]2OC(C)=O` (some centres not stated), the GI50 (with KB; in test [1]; in the test with A549; in the test with DU-145) was greater than 20 µM each time.

Take `C=C1[C@H]2C[C@@H]3C4N5C[C@]6(C)CCC[C@@]47[C@@H]6[C@@]5(O)C[C@]3([C@@H]1OC(=O)c1ccccc1)[C@H]7[C@H]2OC(=O)c1ccccc1`: the GI50 in the test on KB came out at 5.2 µM; in test [1], 6.3 µM; in the test on A549, 8.8 µM; in the test on DU-145, 7.6 µM. Further, the RatioGI50 in test [2] was 0.82.

Turning to `C=C1[C@H]2C[C@@H]3C4N5C[C@]6(C)CCC[C@@]47[C@@H]6[C@@]5(OC(=O)c4ccc(OC)cc4)C[C@]3([C@@H]1O)[C@H]7[C@H]2OC(=O)c1ccc(OC)cc1`, the GI50 (in the test on KB; in test [1]; with A549; in the test on DU-145) was greater than 20 µM in each case. The RatioGI50 in test [2] is on record as greater than 20.

As to `C=C1[C@H]2C[C@@H]3C4N5C[C@]6(C)CCC[C@@]47[C@@H]6[C@@]5(OC(=O)c4ccc(OC)cc4)C[C@]3([C@@H]1OC(=O)c1ccc(OC)cc1)[C@H]7[C@H]2O`, the 50% growth inhibitory concentration (GI50) (in the test on KB; in test [1]; with A549; with DU-145) was greater than 20 µM throughout. Further, the RatioGI50 in test [2] was greater than 20.

As to `C=C1[C@H]2C[C@@H]3C4N5C[C@]6(C)CCC[C@@]47[C@@H]6[C@@]5(O)C[C@]3([C@@H]1OC(=O)c1ccc(OC)c(OC)c1)[C@H]7[C@H]2O`, the GI50 (in the test with KB; in test [1]; with A549; in the test on DU-145) was greater than 20 µM throughout. Moreover, the RatioGI50 in test [2] was greater than 20.

As for `C=C1[C@H]2C[C@@H]3C4N5C[C@]6(C)CCC[C@@]47[C@@H]6[C@@]5(OC(=O)c4ccc(OC)c(OC)c4)C[C@]3([C@@H]1O)[C@H]7[C@H]2OC(=O)c1ccc(OC)c(OC)c1`, the GI50 (in the test with KB; in test [1]; in the test with A549; with DU-145) was 10 µM throughout. Besides, the RatioGI50 in test [2] is 10.

For `C=C1[C@H]2C[C@@H]3C4N5C[C@]6(C)CCC[C@@]47[C@@H]6[C@@]5(OC(=O)c4ccc(OC)c(OC)c4)C[C@]3([C@@H]1OC(=O)c1ccc(OC)c(OC)c1)[C@H]7[C@H]2O`, the concentration for 50% growth inhibition (GI50) (with KB; in test [1]; in the test with A549; with DU-145) was 10 µM each time. Moreover, in test [2], the RatioGI50 is listed as 10.

With `C=C1[C@H]2C[C@@H]3C4N5C[C@]6(C)CCC[C@@]47[C@@H]6[C@@]5(OC(=O)c4ccc([N+](=O)[O-])cc4)C[C@]3([C@@H]1O)[C@H]7[C@H]2O`, the GI50 (with KB; in test [1]; with A549; with DU-145) was greater than 20 µM in each case. In test [2], the RatioGI50 is greater than 20.

As to `C=C1[C@H]2C[C@@H]3C4N5C[C@]6(C)CCC[C@@]47[C@@H]6[C@@]5(O)C[C@]3([C@@H]1O)[C@H]7[C@H]2OC(=O)c1ccc([N+](=O)[O-])cc1`, the GI50 in the test with KB is 6.4 µM; in test [1] it was 6.4 µM; with A549 it was 5.8 µM; in the test on DU-145 it was 7.2 µM. Besides, the RatioGI50 in test [2] was determined as 1.

Regarding `C=C1[C@H]2C[C@@H]3C4N5C[C@]6(C)CCC[C@@]47[C@@H]6[C@@]5(O)C[C@]3([C@@H]1OC(=O)c1ccc([N+](=O)[O-])cc1)[C@H]7[C@H]2O`, the GI50 (in the test on KB; in test [1]; in the test on A549; with DU-145) was greater than 20 µM throughout. The RatioGI50 in test [2] was greater than 20.

For `C=C1[C@H]2C[C@@H]3C4N5C[C@]6(C)CCC[C@@]47[C@@H]6[C@@]5(OC(=O)c4ccc([N+](=O)[O-])cc4)C[C@]3([C@@H]1OC(=O)c1ccc([N+](=O)[O-])cc1)[C@H]7[C@H]2O`, the GI50 (with KB; in test [1]; in the test on A549; in the test with DU-145) was greater than 20 µM in each case. Also, the RatioGI50 in test [2] was greater than 20.

For the compound `C=C1[C@H]2C[C@@H]3C4N5C[C@]6(C)CCC[C@@]47[C@@H]6[C@@]5(OC(=O)c4ccc([N+](=O)[O-])cc4)C[C@]3([C@@H]1OC(=O)c1ccc([N+](=O)[O-])cc1)[C@H]7[C@H]2OC(=O)c1ccc([N+](=O)[O-])cc1`, the GI50 (with KB; in test [1]; in the test on A549; in the test with DU-145) was greater than 20 µM throughout. In test [2], the RatioGI50 is greater than 20.

As to `C=C1[C@H]2C[C@@H]3C4N5C[C@]6(C)CCC[C@@]47[C@@H]6[C@@]5(O)C[C@]3([C@@H]1OC(=O)c1cccc([N+](=O)[O-])c1)[C@H]7[C@H]2OC(=O)c1cccc([N+](=O)[O-])c1`, the GI50 in the test with KB stood at 5.6 µM; in test [1] it was 5.6 µM; with A549 it was 5 µM; in the test on DU-145, 5.2 µM. The RatioGI50 in test [2] amounted to 0.99.

Turning to `C=C1[C@H]2C[C@@H]3C4N5C[C@]6(C)CCC[C@@]47[C@@H]6[C@@]5(O)C[C@]3([C@@H]1O)[C@H]7[C@H]2OC(=O)c1cccc(C(F)(F)F)c1`, the GI50 with KB was found to be 8.9 µM; in test [1] it was 6.2 µM; in the test with A549, 6.8 µM; with DU-145 it was 7.7 µM. Moreover, the RatioGI50 in test [2] is 1.5.

On to `C=C1[C@H]2C[C@@H]3C4N5C[C@]6(C)CCC[C@@]47[C@@H]6[C@@]5(OC(=O)c4cccc(C(F)(F)F)c4)C[C@]3([C@@H]1O)[C@H]7[C@H]2OC(=O)c1cccc(C(F)(F)F)c1`, for which the 50% growth inhibitory concentration (GI50) (in the test with KB; in test [1]; in the test on A549; in the test with DU-145) was greater than 20 µM each time. Further, the RatioGI50 in test [2] is greater than 20.

Turning to `C=C1[C@H]2C[C@@H]3C4N5C[C@]6(C)CCC[C@@]47[C@@H]6[C@@]5(O)C[C@]3([C@@H]1O)[C@H]7[C@H]2OC(=O)c1ccc(C(F)(F)F)cc1`, the GI50 (in the test on KB; in test [1]; with A549; in the test on DU-145) was 10 µM throughout. In test [2], the RatioGI50 was found to be 10.

Regarding `C=C1[C@H]2C[C@H]3C4N5C[C@]6(C)CCC[C@]47[C@H]([C@H]2OC(=O)c2ccc(OC)c(OC)c2)C3(C[C@]5(O)[C@H]67)[C@@H]1O`, the GI50 (with KB; in test [1]; in the test on A549; with DU-145) was 10 µM in each case. Besides, in test [2], the RatioGI50 is listed as 10.
